Reference: ChEMBL document CHEMBL3091364, “Benzyloxybenzylammonium chlorides: Simple amine salts that display anticonvulsant activity” (Bioorg Med Chem, 2013)
Activity calls are given as the source filed them. No cut-off for these calls is given here.

What was measured:
Mus musculus [1] = assay: Anticonvulsant activity in albino CF-1 mouse assessed as protection against maximal electroshock-induced seizures at 100 mg/kg, ip; format: functional, organism-based; design: dose 100 mg/kg
How it was run: (§1)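 Screened under the NINDS ASP in male albino Carworth Farms No. 1 mice (ip) or male albino Sprague-Dawley rats (ip or po), using MES, 6 Hz (32 mA) and subcutaneous pentylenetetrazol seizure tests. Initial qualitative tests used preset doses (e.g., 30, 50, 100 mg/kg). ED50 values with 95% confidence intervals came from dose–response data collected at the time of peak effect.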

Mus musculus [2] = assay: Anticonvulsant activity in ip dosed albino CF-1 mouse assessed as protection against 6 Hz psychomotor seizure measured at 0.5 hrs; format: functional; conditions: albino CF-1, ip; how it was run: as §1

Compound	Activity (Mus musculus [1])	ED50 (Mus musculus [2]) [mg/kg]
Fc1cccc(COc2ccccc2)c1	inactive	–
COC[C@@H](NC(C)=O)C(=O)NCc1ccccc1 [LACOSAMIDE]	–	10
